Reference: ChEMBL document CHEMBL3739276, “Discovery of A-971432, An Orally Bioavailable Selective Sphingosine-1-Phosphate Receptor 5 (S1P5) Agonist for the Potential Treatment of Neurodegenerative Disorders” (J Med Chem, 2015)
Activity calls are given as the source filed them. No cut-off for these calls is given here.

Tests used:
Rattus norvegicus [1] = assay: Toxicity in Sprague-Dawley rat assessed as change in lymphocytes at 10 to 100 mg/kg, po qd measured on day 14; format: organism-based; details: in vivo
[2] = biological target: Sphingosine 1-phosphate receptor 2 (Homo sapiens) (UniProt O95136); assay: Displacement of [33P]S1P from S1P2 receptor (unknown origin) expressed in HEK cell membranes after 90 mins by scintillation counting based RLB method; details: HEK293
Procedure, shortened: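 S1P2 in transiently transfected HEK cell membranes, 5-10 µg per well, in HEPES pH 7.4 buffer with NaCl, MgCl2 and 0.1% fatty-acid-free BSA. [33P]S1P at 50 pM; non-specific binding defined with 1 µM unlabelled S1P. Incubated 90 min at 4°C, then filtered and scintillation counted. IC50 from non-linear curve fit of percent inhibition.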

[3] = Plasma concentration in Sprague-Dawley rat at 10 mg/kg, iv administered for 30 mins; format: ADME, organism-based
[4] = Cmax in BALB/C mouse brain at 2 mg/kg, po; format: ADME, organism-based; set-up: dose 2 mg/kg, route oral
[5] = Volume of distribution at steady state in cynomolgus monkey plasma at 1 mg/kg, iv; format: ADME, organism-based, Macaca fascicularis; details: read-out: Vdss
[6] = Tmax in Sprague-Dawley rat brain at 2 mg/kg, po; format: ADME, organism-based
[7] = biological target: Sphingosine 1-phosphate receptor 2 (Homo sapiens) (UniProt O95136); assay: Agonist activity at S1P2 receptor (unknown origin) expressed in CHO cell membranes up to 10 uM after 30 mins by GTPgammaS binding assay; format: functional
[8] = Clearance in Sprague-Dawley rat plasma at 1 mg/kg, iv; format: ADME, organism-based
Rattus norvegicus [9] = assay: Toxicity in female Sprague-Dawley rat assessed as weight loss at 100 mg/kg, po qd measured on day 8; format: organism-based; details: in vivo
[10] = Half life in beagle dog plasma at 1 mg/kg, iv; format: ADME, organism-based, Canis lupus familiaris
[11] = Plasma concentration in Sprague-Dawley rat at 100 mg/kg, po measured 5 hrs post dose; format: ADME, organism-based
Rattus norvegicus [12] = assay: Toxicity in Sprague-Dawley rat assessed as change in thymus weight at 10 to 100 mg/kg, po qd measured on day 14; format: organism-based; details: in vivo
Mus musculus [13] = assay: Decrease in pulmonary antigen challenge-induced MCP1 level in CD1 mouse at 0.3 to 30 mg/kg, po qd; format: functional, organism-based
Procedure, shortened: (§1)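 Part of a 41-assay multiplexed in vivo screening panel run at Melior Discovery. CD1 mice received 0.3, 3 and 30 mg/kg orally once daily; endpoints were compared with vehicle-treated mice.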

[14] = AUC in Sprague-Dawley rat plasma at 1 mg/kg, po; format: ADME, organism-based
[15] = Cmax in CD1 mouse at 10 mg/kg, po; format: ADME, organism-based; set-up: dose 10 mg/kg, route oral; details: in vivo
[16] = Half life in BALB/C mouse brain at 2 mg/kg, iv; format: ADME, organism-based
[17] = biological target: Sphingosine 1-phosphate receptor 3 (Homo sapiens, UniProt Q99500); assay: Agonist activity at S1P3 receptor (unknown origin) expressed in CHO cell membranes up to 10 uM after 30 mins by GTPgammaS binding assay; format: functional
Mus musculus [18] = assay: Anticonvulsant activity against CD1 mouse assessed as protection against pentylenetetrazole-induced seizures at 0.3 to 30 mg/kg, po qd; format: functional, organism-based; procedure, shortened: as §1
[19] = biological target: T1, Sphingosine 1-phosphate receptor 4 (Homo sapiens) (UniProt O95977); assay: Agonist activity at S1P4 receptor (unknown origin) expressed in CHO cell membranes up to 10 uM after 30 mins by GTPgammaS binding assay; format: functional
T1 sequence (whole entry): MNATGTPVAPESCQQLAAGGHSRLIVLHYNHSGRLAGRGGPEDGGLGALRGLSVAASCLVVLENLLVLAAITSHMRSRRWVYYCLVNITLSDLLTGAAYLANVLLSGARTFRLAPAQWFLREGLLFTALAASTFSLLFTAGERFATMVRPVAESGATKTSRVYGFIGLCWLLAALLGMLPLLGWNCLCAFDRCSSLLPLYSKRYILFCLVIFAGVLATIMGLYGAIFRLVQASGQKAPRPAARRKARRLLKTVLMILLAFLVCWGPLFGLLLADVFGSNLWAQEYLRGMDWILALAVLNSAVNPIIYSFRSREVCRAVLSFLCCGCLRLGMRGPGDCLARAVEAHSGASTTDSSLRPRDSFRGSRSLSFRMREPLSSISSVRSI

[20] = AUC in Sprague-Dawley rat brain at 2 mg/kg, po; format: ADME, organism-based
Rattus norvegicus [21] = assay: Lymphopenia activity in Sprague-Dawley rat assessed as change in lymphocyte counts at 100 mg/kg, po measured 5 hrs post dose; format: ADME, organism-based; details: in vivo
Rattus norvegicus [22] = assay: Cardiotoxicity in Sprague-Dawley rat assessed as heamodynamic effects at 10 mg/kg, iv administered for 30 mins; format: toxicity, organism-based; details: in vivo, 0.5 h
Procedure, shortened: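 Male Sprague-Dawley rats (327-400 g) under Inactin anaesthesia (100 mg/kg ip), with femoral arterial catheters for arterial pressure and heart rate, and a left-ventricular catheter for dP/dt at 50 mmHg. After a 30 min baseline, three sequential 30 min IV infusions of 3, 10 and 30 mg/kg in 20% DMA/40% PG/40% PEG-400. Treated n=4, vehicle n=5; unpaired t tests; plasma sampled after each infusion.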

[23] = Plasma concentration in Sprague-Dawley rat at 3 mg/kg, iv administered for 30 mins; format: ADME, organism-based
[24] = Tmax in cynomolgus monkey plasma at 1 mg/kg, po; format: ADME, organism-based, Macaca fascicularis
[25] = Plasma concentration in Sprague-Dawley rat at 10 mg/kg, po measured 5 hrs post dose; format: ADME, organism-based
[26] = biological target: T1, Sphingosine 1-phosphate receptor 4 (Homo sapiens); assay: Displacement of [33P]S1P from S1P4 receptor (unknown origin) expressed in HEK cell membranes after 45 to 60 mins by scintillation counting based RLB method; details: HEK293
Procedure, shortened: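 Membranes from transiently transfected HEK cells overexpressing the S1P receptor, 5-10 µg per well, in 50 mM HEPES pH 7.4, 100 mM NaCl, 10 mM MgCl2, 0.1% fatty-acid-free BSA. [33P]S1P at 50 pM; non-specific binding with 1 µM cold S1P. Final DMSO 1 or 0.5%. Incubated 45-60 min at room temperature, then filtered and counted. IC50 from non-linear fit of percent inhibition.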

[27] = AUC in cynomolgus monkey plasma at 1 mg/kg, po; format: ADME, organism-based, Macaca fascicularis
Rattus norvegicus [28] = assay: Toxicity in Sprague-Dawley rat assessed as change in spleen weight at 10 to 100 mg/kg, po qd measured on day 14; format: organism-based; details: in vivo
[29] = AUC in beagle dog plasma at 1 mg/kg, iv; format: ADME, organism-based, Canis lupus familiaris
Mus musculus [30] = assay: Reversal of age related cognitive deficits in C57BL6J mouse at 0.1 mg/kg, po qd administered for 21 days measured 225 mins post last dose by spontaneous alteration T-maze assay; format: functional
Procedure, shortened: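 Male C57BL/6J mice aged 12 months (n = 20), with 2-month-old mice (n = 11) as young controls. Randomized and blinded. Single daily oral doses (10 mL/kg) for 21 days. On day 21, dosed 225 min before a spontaneous-alternation trial in a gray Plexiglas T-maze. Exposure measured in plasma and brain. One-way ANOVA.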

[31] = Half life in BALB/C mouse plasma at 2 mg/kg, po; format: ADME, organism-based
[32] = Cmax in Sprague-Dawley rat brain at 2 mg/kg, po; format: ADME, organism-based; set-up: dose 2 mg/kg, route oral
[33] = AUC in BALB/C mouse plasma at 2 mg/kg, po; format: ADME, organism-based

Sequence of Sphingosine 1-phosphate receptor 2 (Homo sapiens) (O95136 whole entry): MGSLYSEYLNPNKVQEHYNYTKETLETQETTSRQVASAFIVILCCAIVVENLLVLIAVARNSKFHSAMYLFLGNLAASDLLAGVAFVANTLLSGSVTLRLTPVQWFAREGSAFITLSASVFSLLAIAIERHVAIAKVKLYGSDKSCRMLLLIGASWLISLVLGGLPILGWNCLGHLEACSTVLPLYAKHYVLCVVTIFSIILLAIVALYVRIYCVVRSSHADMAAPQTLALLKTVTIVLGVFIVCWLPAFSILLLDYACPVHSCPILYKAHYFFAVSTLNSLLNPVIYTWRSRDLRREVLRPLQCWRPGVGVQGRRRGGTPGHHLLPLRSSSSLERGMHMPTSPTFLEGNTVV
Sequence of Sphingosine 1-phosphate receptor 3 (Q99500 whole entry): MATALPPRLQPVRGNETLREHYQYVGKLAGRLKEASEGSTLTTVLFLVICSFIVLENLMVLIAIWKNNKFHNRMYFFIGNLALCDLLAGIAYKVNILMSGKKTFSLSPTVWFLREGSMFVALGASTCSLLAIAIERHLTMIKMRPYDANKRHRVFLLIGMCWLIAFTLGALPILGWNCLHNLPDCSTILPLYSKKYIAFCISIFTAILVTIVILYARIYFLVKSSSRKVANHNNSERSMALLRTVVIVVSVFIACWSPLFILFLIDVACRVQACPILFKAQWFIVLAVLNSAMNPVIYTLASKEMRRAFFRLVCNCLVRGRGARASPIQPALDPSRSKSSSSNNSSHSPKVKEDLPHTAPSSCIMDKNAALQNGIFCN

SMILES: O=C(O)C1CN(Cc2ccc(OCc3ccc(Cl)c(Cl)c3)cc2)C1
- Activity (Rattus norvegicus [1]): Non-toxic
- Activity [2]: inactive
- concentration at 0.5 h [3]: 8660 ng/mL
- Cmax [4]: 43 ng/mL
- Vd [5]: 0.82 L/kg
- Tmax [6]: 8 h
- Activity [7]: inactive
- clearance [8]: 2.67 mL/min/kg
- Activity (Rattus norvegicus [9]): 22%
- half-life [10]: 558 min
- concentration at 5 h [11]: 15000 ng/mL
- Activity (Rattus norvegicus [12]): Non-toxic
- Activity (Mus musculus [13]): inactive
- AUC [14]: 8700 ng·h/mL
- Cmax [15]: 2500 ng/mL
- half-life [16]: 588 min
- Activity [17]: inactive
- Activity (Mus musculus [18]): inactive
- Activity [19]: inactive
- AUC [20]: 3100 ng·h/mL
- Activity (Rattus norvegicus [21]): Non-toxic
- Activity (Rattus norvegicus [22]): Non-toxic
- concentration at 0.5 h [23]: 1840 ng/mL
- Tmax [24]: 1.7 h
- concentration at 5 h [25]: 1800 ng/mL
- Activity [26]: inactive
- AUC [27]: 5500 ng·h/mL
- Activity (Rattus norvegicus [28]): Non-toxic
- AUC [29]: 12000 ng·h/mL
- Activity (Mus musculus [30]): Dose-dependent effect
- LED (Mus musculus [30]): 0.1 mg/kg
- half-life [31]: 444 min
- Cmax [32]: 120 ng/mL
- AUC [33]: 4800 ng·h/mL
